One data set has as its target T1, Toll-like receptor 8 (Homo sapiens, UniProt Q9NR97).
T1 sequence (Q9NR97 whole entry): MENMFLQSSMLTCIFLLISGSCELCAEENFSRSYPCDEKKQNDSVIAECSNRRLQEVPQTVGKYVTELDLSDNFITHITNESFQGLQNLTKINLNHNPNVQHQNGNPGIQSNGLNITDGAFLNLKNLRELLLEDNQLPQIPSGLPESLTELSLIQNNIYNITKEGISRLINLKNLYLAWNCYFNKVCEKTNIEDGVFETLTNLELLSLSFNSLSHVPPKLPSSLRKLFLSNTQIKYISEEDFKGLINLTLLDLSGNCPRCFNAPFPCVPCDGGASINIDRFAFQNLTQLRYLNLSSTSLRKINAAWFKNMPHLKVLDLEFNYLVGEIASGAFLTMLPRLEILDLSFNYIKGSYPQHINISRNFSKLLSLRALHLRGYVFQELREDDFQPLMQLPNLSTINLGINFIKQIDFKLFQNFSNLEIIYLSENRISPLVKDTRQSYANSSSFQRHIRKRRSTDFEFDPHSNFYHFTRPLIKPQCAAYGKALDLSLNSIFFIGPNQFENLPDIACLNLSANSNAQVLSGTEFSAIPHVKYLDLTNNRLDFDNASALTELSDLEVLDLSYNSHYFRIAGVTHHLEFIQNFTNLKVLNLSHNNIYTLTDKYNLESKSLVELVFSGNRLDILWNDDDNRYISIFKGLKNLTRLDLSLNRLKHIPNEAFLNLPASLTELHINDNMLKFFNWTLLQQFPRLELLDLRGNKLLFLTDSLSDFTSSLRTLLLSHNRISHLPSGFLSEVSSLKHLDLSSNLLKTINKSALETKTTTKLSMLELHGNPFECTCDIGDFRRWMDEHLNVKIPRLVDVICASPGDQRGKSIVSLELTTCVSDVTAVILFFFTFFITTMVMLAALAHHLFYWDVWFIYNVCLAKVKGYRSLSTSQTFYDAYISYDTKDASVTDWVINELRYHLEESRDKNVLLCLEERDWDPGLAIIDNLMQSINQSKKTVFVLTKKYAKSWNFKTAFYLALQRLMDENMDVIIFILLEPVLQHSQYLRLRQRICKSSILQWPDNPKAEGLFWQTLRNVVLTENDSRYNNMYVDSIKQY
Put plainly: Agonist activity at TLR8 in human cryopreserved PBMC assessed as induction of IL-12p40 production measured after 24 hrs.

Data set [1] in a line: Clearance in rat hepatic microsomes at 2 uM measured up to 60 mins in presence of NADPH generating system by LC-MS/MS analysis. Type of data set: ADME, Microsome. The conditions noted are these: liver microsomes. Background: Liver microsomes are a subcellular fraction often used to study metabolism.
Data set [2] can be described thus: Clearance in dog hepatic microsomes at 2 uM measured up to 60 mins in presence of NADPH generating system by LC-MS/MS analysis. The conditions noted are these: liver microsomes. It counts as ADME, Canis lupus familiaris, Microsome.
Data set [3] in a line: Apparent permeability across apical to basolateral side in human Caco2 cells measured after 1 to 2 hrs by LC-MS/MS analysis. The conditions noted are these: Caco-2. A general note: Passage across Caco-2 layers is used to estimate intestinal permeability.
Data set [4] is described as follows: Drug metabolism in human hepatocytes assessed as core oxidation. Type of data set: ADME, cell-based, Hepatocyte.
Data set [5] is described as follows: Cytotoxicity against human MT4 cells assessed as reduction in cell viability measured after 4 to 5 days by celltiter-glo assay. It counts as cell-based. Particulars: time 4-5 day.
The next data set has as its target T2, Toll-like receptor 7 (Homo sapiens, UniProt Q9NYK1).
T2 sequence (Q9NYK1 whole entry): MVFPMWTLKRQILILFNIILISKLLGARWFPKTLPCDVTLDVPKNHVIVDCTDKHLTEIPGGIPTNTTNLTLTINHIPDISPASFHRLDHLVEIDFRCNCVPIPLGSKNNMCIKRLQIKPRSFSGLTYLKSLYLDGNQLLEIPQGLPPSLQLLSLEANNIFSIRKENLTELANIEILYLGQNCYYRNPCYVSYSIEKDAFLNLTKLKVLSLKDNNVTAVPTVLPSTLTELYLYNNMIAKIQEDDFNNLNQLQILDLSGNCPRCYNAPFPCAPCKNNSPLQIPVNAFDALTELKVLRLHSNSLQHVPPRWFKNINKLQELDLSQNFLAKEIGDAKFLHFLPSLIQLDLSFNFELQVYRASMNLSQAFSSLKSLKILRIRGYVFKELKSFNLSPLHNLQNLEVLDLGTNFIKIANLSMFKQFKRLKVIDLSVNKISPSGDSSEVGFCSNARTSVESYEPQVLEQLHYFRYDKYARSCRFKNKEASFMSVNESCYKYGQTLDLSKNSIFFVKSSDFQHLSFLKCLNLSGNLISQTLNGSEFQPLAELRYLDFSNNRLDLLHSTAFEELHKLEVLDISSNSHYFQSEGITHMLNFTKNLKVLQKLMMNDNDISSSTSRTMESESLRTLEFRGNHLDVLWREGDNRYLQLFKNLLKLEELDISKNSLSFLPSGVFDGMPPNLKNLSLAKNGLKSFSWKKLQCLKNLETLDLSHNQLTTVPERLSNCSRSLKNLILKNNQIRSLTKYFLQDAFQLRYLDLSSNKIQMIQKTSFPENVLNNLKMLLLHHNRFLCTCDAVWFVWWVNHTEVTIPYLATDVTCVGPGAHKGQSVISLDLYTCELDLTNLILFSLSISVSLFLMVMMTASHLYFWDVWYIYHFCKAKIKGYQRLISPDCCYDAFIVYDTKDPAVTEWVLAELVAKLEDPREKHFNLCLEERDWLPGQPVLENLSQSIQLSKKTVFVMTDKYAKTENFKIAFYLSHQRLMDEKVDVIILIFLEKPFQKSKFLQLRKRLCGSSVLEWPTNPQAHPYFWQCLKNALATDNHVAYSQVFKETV
Put plainly: Agonist activity at TLR7 in human cryopreserved PBMC assessed as induction of IFNalpha production measured after 24 hrs. The method in brief: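 Cryopreserved healthy-donor human PBMC, recovered 2 h at 37°C/5% CO2, then 100k cells/well in RPMI/10% FBS exposed 24 h at 37°C to a 10-point half-log dilution series (0.5% final DMSO). Supernatant IFNα-2a quantified by MSD electrochemiluminescence immunoassay. For the ratio, divided by the IL-12p40 EC50 from the same PBMC screen.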

The nature of data set [6]: Selectivity index, ratio of CC50 for human MT4 cells to EC50 for TLR8 in human cryopreserved PBMC assessed as induction of IL-12p40 production.
The nature of data set [7]: Apparent permeability across basolateral to apical side in human Caco2 cells measured after 1 to 2 hrs by LC-MS/MS analysis. The conditions noted are these: Caco-2.
The nature of data set [8]: Clearance in human hepatic microsomes at 2 uM measured up to 60 mins in presence of NADPH generating system by LC-MS/MS analysis. The conditions noted are these: liver microsomes. Type of data set: ADME, Microsome.
Data set [9] can be described thus: Clearance in cynomolgus monkey hepatic microsomes at 2 uM measured up to 60 mins in presence of NADPH generating system by LC-MS/MS analysis. It counts as ADME, Macaca fascicularis, Microsome. The conditions noted are these: liver microsomes.
Data set [10] can be described thus: Dissociation constant, pKa of the compound. Type of data set: physicochemical.
The next data set is filed under the species Homo sapiens. Put plainly: Selectivity ratio of EC50 for TLR7 in human cryopreserved PBMC assessed as induction of IFNalpha production to EC50 for TLR8 in human cryopreserved PBMC assessed as induction of IL-12p40 production. In short, it runs like this: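 Cryopreserved healthy-donor human PBMC, recovered 2 h at 37°C/5% CO2, then 100k cells/well in RPMI/10% FBS exposed 24 h at 37°C to a 10-point half-log dilution series (0.5% final DMSO). Supernatant IFNα-2a quantified by MSD electrochemiluminescence immunoassay. Normalized to 10 µM GS-9620 positive and DMSO negative controls; EC50 from 4-parameter logistic fit. For the ratio, divided by the IL-12p40 EC50 from the same PBMC screen.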

Usually EC50 stands for the concentration that produces a half-maximal response. One may read the Papp A→B as the apparent permeability from the apical to the basolateral side of a cell layer. Broadly, the CC50 is the concentration giving 50% cytotoxicity. Usually Papp B→A stands for the apparent permeability from the basolateral to the apical side of a cell layer. By pKa is commonly meant the pH at which an ionisable group is half protonated.

`CCCC[C@@](C)(CO)Nc1nc(N)nc2cccnc12`: the EC50 on Toll-like receptor 8 was determined as 2.4 µM; at Toll-like receptor 7, 7.9 µM. In addition, the CLhep predicted at 2 µM in data set [1] is 58.3 mL/min/kg; in [2], 25 mL/min/kg; in [8], 13.3 mL/min/kg; in [9], 23.3 mL/min/kg. Further, the Papp A→B in data set [3] came to 32 ×10⁻⁶ cm/s. In [4], the Drug metabolism entry was “Metabolite_Detected”. Also, the CC50 in data set [5] was determined as 26 µM. The “Ratio CC50/EC50” value in [6] is given as 11. Besides, the Papp B→A in [7] came to 31 ×10⁻⁶ cm/s.
Turning to `CCCC[C@](C)(CO)Nc1nc(N)nc2cc(C)cnc12`, the EC50 on Toll-like receptor 8 is 0.16 µM; at Toll-like receptor 7, more than 50 µM. Further, the CLhep predicted at 2 µM in data set [1] is 63.3 mL/min/kg; in data set [2], 18.3 mL/min/kg; in data set [8] it was 8.33 mL/min/kg; in data set [9], 25 mL/min/kg. Besides, in [3], the Papp A→B came to 31 ×10⁻⁶ cm/s. Further, the pKa in data set [10] came to 7.1. Further, the CC50 in data set [5] was determined as 23 µM. The “Ratio CC50/EC50” value in data set [6] is recorded as 144. Also, the Papp B→A in data set [7] was found to be 29 ×10⁻⁶ cm/s. Besides, the Ratio EC50 in the data set filed under Homo sapiens is more than 185.
With `CCCC[C@](C)(CO)Nc1nc(N)nc2cccnc12`, the results for the EC50 on Toll-like receptor 8 and on Toll-like receptor 7 were 0.17 µM and 15 µM, respectively. For the same compound, the CLhep predicted at 2 µM was 58.3 mL/min/kg in data set [1], 23.3 mL/min/kg in data set [2], 13.3 mL/min/kg in data set [8] and 21.7 mL/min/kg in data set [9]. The Papp A→B in [3] came to 29 ×10⁻⁶ cm/s. The Drug metabolism entry in [4] is on record as “Metabolite_Detected”. For the same compound, the CC50 in data set [5] came to 31 µM. Further, the “Ratio CC50/EC50” value in data set [6] is given as 182. Also, the Papp B→A in data set [7] stood at 29 ×10⁻⁶ cm/s. Moreover, the Ratio EC50 in the data set filed under Homo sapiens is more than 80.
In the case of `CCCC[C@](C)(CO)Nc1nc(N)nc2cc(Cl)cnc12`, the EC50 was 0.27 µM on Toll-like receptor 8 and more than 42 µM at Toll-like receptor 7. Moreover, the CLhep predicted at 2 µM in data set [1] was 56.7 mL/min/kg; in data set [2] it was 30 mL/min/kg; in [8], 16.7 mL/min/kg; in data set [9], 23.3 mL/min/kg. The pKa in data set [10] was determined as 6.4. Further, the CC50 in data set [5] turned out to be 22 µM.

The values above are taken from ChEMBL document CHEMBL4725242, “Discovery of GS-9688 (Selgantolimod) as a Potent and Selective Oral Toll-Like Receptor 8 Agonist for the Treatment of Chronic Hepatitis B” (J Med Chem, 2020).
